Experiment: Toxicity liver stage against HepG2, at 10uM
Format: cell-based
Set-up: test concentration 10 uM, cell line HepG2-A16-CD81EGFP
Details: human, HepG2-A16-CD81EGFP cells; read-out: INHIBITION
In short: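 Uninfected HepG2-A16-CD81EGFP cells, 3 × 10^3 per well, 1536-well, plated on prespotted compound at 10 μM final, parasite-free screening media added to match infected plates; puromycin 10 μM positive, DMSO 0.5% negative; run in parallel with 48 h PbLuc assay at 37 °C, 5% CO2; viability by CellTiter-Glo luminescence, normalized to controls.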

Row | SMILES | cytotoxicity at 10 µM [%]
1 | CC(C)N1CCC(Nc2ccn(CCC#N)n2)C1=O (stereo unspecified) | 15.7
2 | O=C1CC(c2ccncc2)C2(CCN(C(=O)c3ccnnc3)CC2)N1 (stereo unspecified) | -80.4
3 | CC(C)(O)c1cn(C2CCN(c3ncccc3Cl)CC2)nn1 | -46.4
4 | Cn1nc2c(cc1=O)CN(Cc1nnc(-c3ccco3)o1)CC2 | -4.64
5 | CCc1nc(C2CCCN(c3ncccn3)C2)no1 (stereo unspecified) | -0.996
6 | CC(C)(C)c1nc(CN2CCCC2CCc2ccccc2)no1 (stereo unspecified) | -5.95
7 | COc1ncccc1NC(=O)C1CCN(S(C)(=O)=O)CC1 | -5.74
8 | Cc1ccc(C)c(S(=O)(=O)NCCNc2ccc(-n3cccc3)nn2)c1 | 1.77
9 | Cn1cccc1C(=O)N1CCC2(CC1)CC(N1CCOCC1)C2 | -8.25
10 | CN(C)C(=O)c1cn2cc(-c3cccc(Cl)c3)n(CC3CC3)c(=O)c2n1 | -1.62
11 | O=C1CC2(CCSC2)C(=O)N1CCCc1ccccc1 (stereo unspecified) | 6.43
12 | Cc1ccccc1C1(C(=O)NCCN2CCCC(C)C2)CCOCC1 (stereo unspecified) | -2.34
13 | O=C(c1scc2c1OCCO2)N1CCOC(Cc2cccc(F)c2)C1 (stereo unspecified) | 4.78
14 | Cc1nsc(NCc2ccc(CS(=O)(=O)NC(C)C)cc2)n1 | -2.8
15 | Cc1ccc(NC2CCN(C(=O)COc3cccc(F)c3)CC2)nn1 | 3.11
16 | CCN(CC)c1ncc(Cl)c(C(=O)NC2CCC(O)CC2)n1 (stereo unspecified) | -43.5
17 | CN(C)C(c1ccccn1)C1CCC(CNC(=O)CC2CCCC2)CC1 (stereo unspecified) | 9.43
18 | Cc1noc(C2CCN(C(=O)CCNS(C)(=O)=O)CC2)n1 | -21
19 | CC(C)C(NC(=O)c1ccccc1F)C(=O)Nc1cnn(C)c1 (stereo unspecified) | -7.58
20 | COCCNc1cc(-c2ccccc2S(N)(=O)=O)c2cc[nH]c2n1 | 6.68
21 | COCc1ccc(C(=O)N2CCCN(c3ccc(F)cc3)CC2)s1 | -8.92
22 | COc1ccc(-c2cc(C3CCNCC3)ccn2)cc1 | 0.288
23 | COc1nc2ccn(CCc3scnc3C)c(=O)c2cc1C#N | 12.8

Row | SMILES | cytotoxicity at 10 µM [%]
24 | CCc1cnc(CN(C)C(=O)NC2CCN(c3ccccc3)C2)s1 (stereo unspecified) | -2.12
25 | CCn1cnnc1CCNC(=O)C(C)(C)c1cccc(Cl)c1 | 7.76
26 | Cc1ccc(CN2CC[C@H]3C[C@@H](c4nc(C5CC5)cs4)O[C@@H]3C2)o1 | -4.29
27 | O=C(NCc1nc(NC2CCCC2)c2cc(Cl)ccc2n1)c1cscn1 | 7.12
28 | Cc1nc(CNCc2ccc(OC34CCCN(CC3)C4)cc2)n[nH]1 (stereo unspecified) | 1.01
29 | COc1cc2cc(C(=O)NC(C)C(=O)O)n(C)c2c(OC)c1OC (stereo unspecified) | -162
30 | NC(=O)COc1ccc(CNCc2ccc(Cl)c(F)c2)cc1 | -3.64
31 | NC1CCc2nc(-c3cccnc3)nc(Nc3ccc(F)cc3)c2C1 (stereo unspecified) | -10.5
32 | Cn1nc(CN2CCOCC2)c2c1CN(Cc1ccsc1)C2 | -145
33 | O=C(NCCNc1cnccn1)N1CC=C(c2ccccc2)CC1 | 6.39
34 | Cc1cnc(CN(C)C(=O)C23CNCC2CNC3)[nH]1 (stereo unspecified) | -6.46
35 | CCOc1cc(C(=O)N2CCOCC2)cc2occc12 | -4.92
36 | Cc1cc(C(C)NC(=O)N2CCC(n3cncn3)CC2)c(C)s1 (stereo unspecified) | -15.9
37 | CC(C)(Oc1ccc(C(N)=O)cc1)C(=O)N(CCC#N)CC1CCCO1 (stereo unspecified) | 5.55
38 | N#Cc1ccccc1NC(=O)C1CN(C(=O)c2ccc3c(c2)OCO3)C1 | -8.64
39 | COc1cccc(CN2CCC3(CCN(c4ncc(C)cn4)C3)C2=O)c1 (stereo unspecified) | -0.265
40 | COc1nn(C)c2c1CCCN(C(=O)c1ccccc1F)C2 | 11.5
41 | Cc1nc2n(n1)CCN(S(=O)(=O)c1ccc(Cl)cc1)C2 | 5.76
42 | CCCOc1cc(CNC(=O)Nc2cccc(C(C)=O)c2)ccn1 | -1
43 | CC(C)c1ccn(C2(C(=O)O)CCN(c3cc(C(N)=O)ccn3)CC2)n1 | 1.71
44 | CC(C)CC(C)NC1CCN(c2ccc(-c3cscn3)cc2)CC1 (stereo unspecified) | -50.6
45 | CN1CCCN(C[C@@H]2CN(C(=O)N3CCOCC3)C[C@@H]2CO)CC1 | -7.43
46 | CC(C)(C)C(=O)N1CCCC1c1cc(CO)[nH]n1 (stereo unspecified) | 1.61

Row | SMILES | cytotoxicity at 10 µM [%]
47 | O=C(c1ccccc1)N1CCS(=O)(=O)[C@@H]2CCNCC[C@@H]21 | -127
48 | COCCN(CCOC)C(=O)Nc1cc(C(F)(F)F)c[nH]c1=O | -4.28
49 | CC(Cn1cccn1)NCc1ccc(OCc2ccncc2)cc1 (stereo unspecified) | -29.9
50 | Cc1nccn1-c1cncc(C2CCCN2Cc2cccnc2)n1 (stereo unspecified) | -20.4
51 | O=C(Cc1ccsc1)N1Cc2nc(CN3CCCCC3)oc2C1 | 7.19
52 | COc1ccccc1C(C)N1CCN(S(C)(=O)=O)CC1 (stereo unspecified) | 9.62
53 | CC(C)c1nnc(CN2CCCC2C(=O)OCc2ccccc2)o1 (stereo unspecified) | 2.78
54 | Cc1c(C)n(CC(O)CN2CCOCC2)c2c(Cl)cccc12 (stereo unspecified) | 0.829
55 | OCC(O)CSCc1ccc(F)cc1Cl (stereo unspecified) | -138
56 | COc1cc(CCC(=O)NCC2CC2)ccc1OCC(F)(F)F | -4.81
57 | O=C(c1cccnc1)N1C[C@H]2CC[C@@H](C1)N(Cc1cc(F)ccc1F)C2 | -10.2
58 | Cn1cccc1C(CNC(=O)COc1ccc(Cl)cc1Cl)N1CCCC1 (stereo unspecified) | -8.64
59 | Cc1cccc(CN2CCC3(CC2)NC(=O)CC3c2ccccc2)n1 (stereo unspecified) | -0.508
60 | Cc1cc(C)n(CC2CCCN2C(=O)c2ccc3nncn3c2)n1 (stereo unspecified) | 2.01
61 | CCCN(Cc1ccccc1O)C(=O)Nc1cnn(CCOC)c1 | 23.8
62 | CC(C)c1cc(=O)[nH]c(-c2ccccc2CN2CCC(C)(C)C2)n1 | -42
63 | O=C(CCc1cc(Cl)no1)N1CCCCC1CCN1CCOCC1 (stereo unspecified) | -9.97
64 | CCC(CO)N(Cc1ccccc1C)Cc1ccccc1C(=O)O (stereo unspecified) | -6.32
65 | CN(Cc1ccc([S+](C)[O-])cc1)c1cncc(Cl)n1 (stereo unspecified) | -10.6
66 | CN(C)C(=O)N1CCC2(CC1)CN(CC1CC1)CC21CCNC1=O (stereo unspecified) | 3.67
67 | CC(C)(C)c1nc(CN(Cc2cccs2)C2CCS(=O)(=O)C2)no1 (stereo unspecified) | -3.63
68 | c1ccc(Cc2nc(CNC3CCOC4(CCOCC4)C3)no2)cc1 (stereo unspecified) | -10.6
69 | COc1ccc(C(=O)NS(=O)(=O)c2ccc(C#N)cc2C(F)(F)F)cc1 | -10.5

Row | SMILES | cytotoxicity at 10 µM [%]
70 | O=C(c1cccc(S(=O)(=O)NCCc2ccccn2)c1)N1CCOCC1 | -0.764
71 | CC(=O)NCCNC(=O)c1sc(-c2ccc(Cl)cc2)nc1C | -7.6
72 | CC(C)(C)c1nnc(CN2CCOC(Cn3cncn3)C2)o1 (stereo unspecified) | -1.5
73 | CC1CCCN(Cc2ccc(CNC(=O)NCc3ccncc3)cc2)C1 (stereo unspecified) | 4.64
74 | O=C1CC[C@H]2[C@H](CCN2c2ccccn2)N1CC1CCOCC1 | -36.4
75 | COCCN(C)C[C@@H]1CN(C(=O)c2ccc(C)c(Cl)c2)C[C@@H]1CO | -0.678
76 | CCc1noc(CNc2ccc(C(=O)N3CCCC3)cc2C)n1 | -8.25
77 | COC(=O)C1CCN(C(=O)c2cc(Br)ccc2-n2cnnn2)CC1 | 4.67
78 | Cc1nccc(CNC(=O)NC(c2ncc(C)s2)C2CC2)n1 (stereo unspecified) | -0.898
79 | Cc1cnn(CC2CN(Cc3nc4ccccc4s3)CCO2)c1 (stereo unspecified) | 0.639
80 | CCNc1ccnc(NC2CCN(CC(N)=O)CC2)n1 | -15.7
81 | Cn1ncc2c1C(COCC1CC1)N(C(=O)c1ccncn1)CC2 (stereo unspecified) | -132
82 | CCCN1CCc2nc(SCc3ccccc3F)[nH]c(=O)c2C1 | -2.62
83 | Cc1noc(Cl)c1CCC(=O)N1CCN(c2cnccn2)CC1 | -3.5
84 | NC(=O)N1CC2(CCNCC2)c2cc(Cl)ccc21 | 1.79
85 | COCCC(=O)N1CCC(c2cc(O)n(C)n2)C1 (stereo unspecified) | -23.1
86 | CC(=O)Nc1nc(C2CCN(C(C)C)CC2)cs1 | -3.3
87 | CN(C)CCn1c2c(ccc1=O)CC(NC(=O)c1cnccn1)CC2 (stereo unspecified) | -2.4
88 | CCOc1ncccc1CNCc1c(C(C)C)nn(C)c1N(C)C | -8.19
89 | COC(=O)c1cc(OCC2CCC2)cc(C(=O)N[C@H](C)C(N)=O)c1 | 16.6
90 | CCc1nc2n(n1)CC(NCc1ncc(-c3ccccc3)o1)CC2 (stereo unspecified) | -3.91
91 | CNS(=O)(=O)CC1CCCN1C(=O)c1ccc2cc[nH]c2c1 (stereo unspecified) | -0.651
92 | O[C@@H]1C[C@H]2CN(CC3CCCCC3)[C@H](Cc3ccccc3)CN2C1 | 0.13

Row | SMILES | cytotoxicity at 10 µM [%]
93 | CCOCCCNc1ncc(-c2cccc(F)c2)c(-c2nccn2C)n1 | 12.5
94 | CCOCCCC(=O)NCc1ccc(N2CCCCC2)cc1 | -4.06
95 | CCn1cc2c(n1)CN(Cc1nccs1)CC2COCC1CC1 (stereo unspecified) | 6.07
96 | COc1ccc(C2CN(c3cc(C)ncn3)CCN2C(C)=O)cc1 (stereo unspecified) | 0.23
97 | COC(=O)N1CCCC(C(=O)Nc2nc(C)c(SC)s2)C1 (stereo unspecified) | 11.1
98 | CCc1nnc(CN2CCCC(c3cc(C(F)(F)F)[nH]n3)C2)o1 (stereo unspecified) | 6.88
99 | CN(C)CC1CN(Cc2cc(Cl)cc3cccnc23)CCO1 (stereo unspecified) | 5.26
100 | CCc1nccn1-c1cncc(C2CCCN2Cc2ccc(F)cc2)n1 (stereo unspecified) | -1.44
101 | CCCn1ccnc1-c1cccc(NC(=O)C2CCCOC2)c1 (stereo unspecified) | -2.43
102 | CN1CCCC(CCC(=O)NCCc2nnc(N)s2)C1 (stereo unspecified) | -146
103 | CO[C@H]1CCN(S(=O)(=O)c2cn(C)cn2)[C@H]1Cc1ccncc1 | 9.43
104 | CC(C)COCCCNC(=O)NCC(O)c1cccc(F)c1 (stereo unspecified) | -3.1
105 | CCCN1CCC(CC(=O)N(C)CC(=O)c2ccc(O)cc2)CC1 | 1.73
106 | CCc1ccc2c(c1)C(CCNC(=O)CSC(F)(F)F)C(=O)N2 (stereo unspecified) | -45.5
107 | CCNc1ccc(-c2ccnc3c2ccn3C)nn1 | -18.1
108 | CC(C)COCC1CN(Cc2ccco2)Cc2ncn(C)c21 (stereo unspecified) | 4.24
109 | CC(C)CCN1CCN(C(=O)c2ccc(=O)[nH]n2)CC1 | -6.96
110 | CCC[C@H]1CN(C(=O)CCn2ccccc2=O)C[C@@H]1NS(C)(=O)=O | 5.35
111 | OCCC1CN(c2ncnc3[nH]cnc23)CCN1Cc1ccccc1 (stereo unspecified) | 11.9
